Source: ChEMBL document CHEMBL1125520, “Improved brain delivery of AZT using a glycosyl phosphotriester prodrug” (1992)

How the values were obtained:
Mus musculus [1] = species on record: Mus musculus; test: In Vitro detection by Gray and Whittaker method for the total internal nucleoside; type: functional
Outline: (§1)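 Crude synaptosomes from three mouse brains were prepared by Gray–Whittaker homogenization in 10% sucrose buffered with 5 mM Tris-HCl, pH 7.4. The 7000g pellet was resuspended and incubated with each nucleoside at 3 mM for 15 min at 37 °C, stopped by cold 10-fold dilution and washed twice. Internal nucleoside was extracted in acetonitrile–water (3:1) and measured by HPLC.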

Mus musculus [2] = species on record: Mus musculus; test: Concentration of external nucleoside in mouse brain; type: functional
Outline: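 Male Swiss mice (6 weeks, 18–20 g) dosed by oral gavage in saline vehicle at 20 mg/kg AZT or molar equivalent (3 mM, 1.5 µmol/mouse). Brains taken 0.5–48 h post-dose, homogenized in acetonitrile–water 3:1, centrifuged, lyophilized and filtered. Analysed by column-switching C18 HPLC with diode-array detection against spiked standards and vehicle controls. Three mice per time point, triplicates; not recovery-corrected.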

Mus musculus [3] = species on record: Mus musculus; test: In Vitro detection by Gray and Whittaker method for % of internalization by comparing with external nucleoside of 2000 nM/g; type: functional; outline: as §1
Mus musculus [4] = test: In Vivo detection in Mice plasma after oral administration of 20 mg/kg detected in the form of AZT after 2 hr; type: functional, organism-based; set-up: dose 20 mg/kg
Mus musculus [5] = test: In Vivo detection in Mice plasma after oral administration of 20 mg/kg detected in the form of AZT after 4 hr; type: functional, organism-based; set-up: dose 20 mg/kg
Mus musculus [6] = test: In Vivo detection in Mice plasma after oral administration of 20 mg/kg detected in the form of AZT after 1 hr; type: functional, organism-based; set-up: dose 20 mg/kg
Mus musculus [7] = test: In Vivo detection in Mice plasma after oral administration of 20 mg/kg detected in the form of AZT 5`-P after 1 hr; type: functional, organism-based; set-up: dose 20 mg/kg
Mus musculus [8] = test: In Vivo detection in Mice plasma after oral administration of 20 mg/kg detected in the form of AZT 5`-P after 0.5 hr; type: functional, organism-based; set-up: dose 20 mg/kg
Mus musculus [9] = test: In Vivo detection of total AZT in Mice plasma after oral administration of 20 mg/kg after 8 hr; type: functional, organism-based; set-up: dose 20 mg/kg
Outline: (§2)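 Male Swiss mice (18–20 g, six weeks old) given the test substance or vehicle ([…]) by gavage as a 3 mM solution (1.5 µmol/mouse). Aortic blood was collected into heparinized tubes at 0.5–48 h and centrifuged at 13000g for 10 min. Plasma was stored at -22 °C and analysed by HPLC. Three mice were used per time point, in triplicate. Values were not corrected for recovery.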

Mus musculus [10] = test: In Vivo detection in Mice plasma after oral administration of 20 mg/kg detected in the form of AZT 5`-P after 24 hr; type: functional, organism-based; set-up: dose 20 mg/kg
Mus musculus [11] = test: In Vivo detection in Mice plasma after oral administration of 20 mg/kg detected in the form of AZT after 0.5 hr; type: functional, organism-based; set-up: dose 20 mg/kg
Mus musculus [12] = test: In Vivo detection of total AZT in Mice plasma after oral administration of 20 mg/kg after 1 hr; type: functional, organism-based; set-up: dose 20 mg/kg; outline: as §2
Mus musculus [13] = test: In Vivo detection in Mice plasma after oral administration of 20 mg/kg detected in the form of AZT 5`-P after 4 hr; type: functional, organism-based; set-up: dose 20 mg/kg
Mus musculus [14] = test: In Vivo detection of total AZT in Mice plasma after oral administration of 20 mg/kg after 24 hr; type: functional, organism-based; set-up: dose 20 mg/kg; outline: as §2
Mus musculus [15] = test: In Vivo detection in Mice plasma after oral administration of 20 mg/kg detected in the form of AZT 5`-P after 2 hr; type: functional, organism-based; set-up: dose 20 mg/kg
Mus musculus [16] = test: In Vivo detection in Mice plasma after oral administration of 20 mg/kg detected in the form of AZT 5`-P after 48 hr; type: functional, organism-based; set-up: dose 20 mg/kg
Mus musculus [17] = test: In Vivo detection of total AZT in Mice plasma after oral administration of 20 mg/kg after 48 hr; type: functional, organism-based; set-up: dose 20 mg/kg; outline: as §2
Mus musculus [18] = test: In Vivo detection in Mice plasma after oral administration of 20 mg/kg detected in the form of AZT after 8 hr; type: functional, organism-based; set-up: dose 20 mg/kg
Mus musculus [19] = test: In Vivo detection of total AZT in Mice plasma after oral administration of 20 mg/kg after 4 hr; type: functional, organism-based; set-up: dose 20 mg/kg; outline: as §2
Mus musculus [20] = test: In Vivo detection of total AZT in Mice plasma after oral administration of 20 mg/kg after 0.5 hr; type: functional, organism-based; set-up: dose 20 mg/kg; outline: as §2
Mus musculus [21] = test: In Vivo detection in Mice plasma after oral administration of 20 mg/kg detected in the form of AZT after 48 hr; type: functional, organism-based; set-up: dose 20 mg/kg
Mus musculus [22] = test: In Vivo detection in Mice plasma after oral administration of 20 mg/kg detected in the form of AZT 5`-P after 8 hr; type: functional, organism-based; set-up: dose 20 mg/kg
Mus musculus [23] = test: In Vivo detection in Mice plasma after oral administration of 20 mg/kg detected in the form of AZT after 24 hr; type: functional, organism-based; set-up: dose 20 mg/kg
Mus musculus [24] = test: In Vivo detection of total AZT in Mice plasma after oral administration of 20 mg/kg after 2 hr; type: functional, organism-based; set-up: dose 20 mg/kg; outline: as §2

`Cc1cn([C@H]2C[C@H](N=[N+]=[N-])[C@@H](COP(=O)(O)O)O2)c(=O)[nH]c1=O` [AZIDOTHYMIDINE MONOPHOSPHATE] was tested, and the Brain content (Mus musculus [1]) was 1.1 nM/g, the External nucleoside (Mus musculus [2]) was 2000 nM/g and the Internalisation (Mus musculus [3]) was 0.06%.
Molecule `Cc1cn([C@H]2C[C@H](N=[N+]=[N-])[C@@H](CO)O2)c(=O)[nH]c1=O` [ZIDOVUDINE] has a Plasma content (Mus musculus [4]) of 6 nM ml-1, a Plasma content (Mus musculus [5]) of 4.4 nM ml-1 and a Plasma content (Mus musculus [6]) of 15.7 nM ml-1. The Plasma content (Mus musculus [7]) was 27.5 nM ml-1, the Plasma content (Mus musculus [8]) was 21.7 nM ml-1 and the Plasma content (Mus musculus [9]) was 0 nM ml-1. It also gave a Plasma content (Mus musculus [10]) of 0 nM ml-1, a Plasma content (Mus musculus [11]) of 26.6 nM ml-1 and a Plasma content (Mus musculus [12]) of 43.2 nM ml-1. The Plasma content (Mus musculus [13]) was 0 nM ml-1, the Plasma content (Mus musculus [14]) was 0 nM ml-1 and the Plasma content (Mus musculus [15]) was 13.1 nM ml-1. For the same molecule, the Plasma content (Mus musculus [16]) was 0 nM ml-1, the Plasma content (Mus musculus [17]) was 0 nM ml-1 and the Plasma content (Mus musculus [18]) was 0 nM ml-1. The Plasma content (Mus musculus [19]) was 4.4 nM ml-1, the Plasma content (Mus musculus [20]) was 48.3 nM ml-1 and the Plasma content (Mus musculus [21]) was 0 nM ml-1. For the same molecule, the Plasma content (Mus musculus [22]) was 0 nM ml-1, the Internalisation (Mus musculus [3]) was 0.03% and the Plasma content (Mus musculus [23]) was 0 nM ml-1. The Plasma content (Mus musculus [24]) was 19.1 nM ml-1.
